High-throughput results from PubChem.
Shown are actives, neighbours in structure and some others; about 4% of the full set was active somewhere.
TAAR1 antag: human TAAR1 antagonists, primary screen, Fluo-8 calcium fluorescence, CHO RD-HGA16 cells | hit rate 1.5% among 360,000 | inhibition, % at 3 µM | antagonist | Trace amine-associated receptor 1 (Homo sapiens), Q96RJ0 | AID 624466, 2012;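 active = inhibition above a per-plate cutoff, the mean inhibition of test compounds on that plate plus 3 SD, cut at about 49% in these data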;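 also: 0% = DMSO plus EC80 beta-PEA response and 100% = DMSO alone without agonist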
Target sequence (Q96RJ0 whole entry, looked up): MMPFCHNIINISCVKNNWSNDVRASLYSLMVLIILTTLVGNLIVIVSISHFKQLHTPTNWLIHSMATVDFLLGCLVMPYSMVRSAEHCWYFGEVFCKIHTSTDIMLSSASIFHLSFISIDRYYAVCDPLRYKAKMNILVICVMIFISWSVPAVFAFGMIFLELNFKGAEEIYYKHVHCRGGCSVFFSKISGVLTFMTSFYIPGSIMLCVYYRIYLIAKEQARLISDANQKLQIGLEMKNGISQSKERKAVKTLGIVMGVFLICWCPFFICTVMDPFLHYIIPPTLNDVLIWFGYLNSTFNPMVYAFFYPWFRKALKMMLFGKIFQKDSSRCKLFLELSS
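Test system – hTAAR1-expressing CHO RD-HGA16 cells, Gα16-coupled · Reagent – β-PEA at EC80 concentration, post-compound challenge · Compound dosing – 3 µM, single point · Timing – 140 s kinetic read after compound, 140 s after agonist · Detection – Fluo-8 intracellular calcium dye fluorescence, real-time kinetic reads · Control set – DMSO and EC80 PEA controls · Repeats – n of 1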
OX1R antag-1: antagonists of human orexin 1 receptor (OX1R) | inhibition, % at 6.6 µM | hit rate 1.8% among 330,000 | Orexin/Hypocretin receptor type 1 (Homo sapiens), O43613 | OX1R-expressing cells, FRET antagonist read-out; in the data active = inhibition mostly above about 38%, no sharp cut-off; inactive = mostly below about 40%;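 also: 0% = agonist challenge alone and 100% = reference antagonist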
CHO parental Ca: ATP-evoked calcium signal inhibitors, parental CHO, primary screen, counter-screen for OX1R antagonist project, cell-based, fluorescence, Fluo-8 calcium dye. parental CHO-K1, ATP-induced calcium, Fluo-8 fluorescence. inhibition, % at 5.6 µM. hit rate 0.63% among 330,000;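 active = inhibition above that plate's mean sample inhibition plus 3 SD, cut at about 26% in these data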;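 also: 0% = ATP-challenged DMSO wells and 100% = DMSO wells without ATP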
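Assay system: untransfected parental CHO cell line. Also added: ATP agonist challenge. Dosing: one dose, 5.6 µM nominal. Measured by: Fluo-8 fluorescence. Read-out: % inhibition. Benchmarks: ATP wells versus no-ATP DMSO wells. Repeats: no replicates.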
OX1R antag-2: OX1R (HCRTR1) antagonists, primary screen, fluorescence, CHO/OX1R cells, Fluo-8 calcium, orexin A. Orexin/Hypocretin receptor type 1 (Homo sapiens), O43613. Fluo-8 calcium fluorescence. inhibition, % at 5 µM. hit rate 0.43% among 330,000. AID 434989, 2010;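 active = inhibition above its plate's threshold, mean inhibition of all tested compounds on the plate plus 3 SD, cut at about 37% in these data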;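 also: 0% = orexin A challenge wells and 100% = SB-334867-A antagonist wells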
TAAR1 agonist: human TAAR1 agonists, primary screen, Fluo-8 calcium fluorescence, CHO RD-HGA16 cells | Trace amine-associated receptor 1 (Homo sapiens), Q96RJ0 | vehicle wells 0%, saturating PEA agonist 100% | activation, % at 3 µM | hit rate 0.99% among 360,000;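 active = activation above the mean activation of all test compounds in the run plus 3 SD, cut at about 38% in these data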
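Repeats: no replicates (n 1) | Material: CHO-derived RD-HGA16 cells with stable Gα16 and human TAAR1 | Technique: Kinetic Fluo-8 calcium fluorescence | Schedule: 17-24 h seeding, 75 min 37 °C dye, 30 min RT | Evaluation: % activation from peak over basal fluorescence ratio, DMSO-to-PEA scaled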
NTR1 agonist: agonists of human NTR1, primary screen, imaging, U2OS cells, beta-arrestin-GFP, high content; Neurotensin receptor type 1 (Homo sapiens), P30989; NTR1-U2OS beta-arrestin-GFP spot imaging, agonist mode; activation, % at 20 µM; hit rate 0.17% among 330,000; AID 493036, 2011;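 active = activation at or above 40% of the spot to cytoplasm intensity ratio, with at least 20 cells analyzed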;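 also: 0% = DMSO without peptide and 100% = 100 nM NTR1 peptide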
* marks the source's active call; other numbers are inactive results; . = no result shown; ! = not confirmed by another sample.

SMILES | TAAR1 antag | OX1R antag-1 | CHO parental Ca | OX1R antag-2 | TAAR1 agonist | NTR1 agonist
O=C(COC(=O)CN1C(=O)NC2(CCCC2)C1=O)Nc1ccccc1C(F)(F)F | -16 | 7 | -3 | -15 | 3 | 0
CN(C)C(=O)c1noc2cc([N+](=O)[O-])ccc12 | 5 | 52* | 2 | -5 | 5 | -1
Cc1nc(NC(=O)c2ccccc2)sc1-c1csc(NCc2ccccc2)n1 | 8 | 21 | -14 | -17 | 0 | 3
Cc1ccc(CCNC(=O)c2nc(CS(=O)(=O)c3ccc(Cl)cc3)no2)cc1 | 57* | 12 | 0 | -4 | 5 | 2
C=CCNc1cccc2c1S(=O)(=O)N[C@H](Cc1ccccc1)CO2 | 12 | . | . | . | 3 | .
CCOC(=O)c1[nH]c(C)c(C(=O)OCc2ccccc2F)c1C | 2 | 14 | -7 | 0 | 0 | -1
CCOc1ccc(NC(=O)CCC(=O)NNC(=O)Nc2cccc(Cl)c2)cc1 | 6 | 5 | -15 | -9 | 43* | 2
O=C(CN1C(=O)NC(c2ccccc2)(c2ccccc2)C1=O)NCc1ccc(F)cc1 | -5 | 41* | -21 | 21 | 9 | -1
O=C(NCc1ccc(Cl)cc1)C1CC(O)CN1S(=O)(=O)c1ccc(Cl)cc1 (stereo not given) | 1 | 4 | -13 | -9 | 0 | 0
Cc1c(C(=O)OCC(=O)N2CC(C)CC(C)C2)oc2ccccc12 (stereo not given) | -47 | 70* | -17 | -24 | 4 | -1
CCOC(=O)C1CCN(S(=O)(=O)c2c(Cl)ccc3nonc23)CC1 | -5 | 89* | 14 | 9 | 4 | 7
CN[C@H]1CC[C@@H](c2ccc(Cl)c(Cl)c2)c2ccccc21 | 51*! | 15 | 0 | -4 | 52* | 1
O=C(CCCCCNc1nc(=S)[nH]c2ccccc12)NCc1ccccc1Cl | -4 | 20 | -28 | -37 | 7 | 2
O=C(Nc1ccccc1N1CCOCC1)c1ccc([N+](=O)[O-])s1 | 8 | 31* | -19 | -32 | 3 | 0
CCCC(C)C(=O)OCC(=O)Nc1ccc(Br)cc1 (stereo not given) | . | 26 | 1 | -8 | . | 3
CN(C)C(=O)COc1ccc2c3c(c(=O)oc2c1)CCCC3 | 5 | 3 | -4 | -18 | 2 | 1
C/C(=N/NC(=O)CN(c1ccccc1)S(=O)(=O)c1ccccc1)c1ccccc1O | -4 | 50* | 0 | -24 | 1 | 1
CC(C)(C)CN1CCNC(=O)C1CC(=O)NCCc1cnn(-c2ccccc2)c1 (stereo not given) | 9 | 25 | -20 | -28 | 11 | -1
CCOC(=O)c1c(C)[nH]c(C(=O)COC(=O)[C@H](C)N2C(=O)C3CCCCC3C2=O)c1C (stereo not given in full) | 56* | . | . | . | 20 | .
CC(=O)c1cccc(NC(=O)C2CCCN2S(=O)(=O)c2cccs2)c1 (stereo not given) | -11 | . | . | . | 2 | .
COc1cc(CCc2ccccc2)c(C(=O)O)c(O)c1C/C=C(/C)CCC=C(C)C | 53* | 15 | 46* | 23 | -1 | 4
O=C(NCCN1C(=O)S/C(=C\c2ccc(Cl)c(Cl)c2)C1=O)c1cnccn1 | 19 | 6 | -1 | -3 | 7 | -1
COC(=O)CSc1nc2ccc(NC(=O)CSc3nnnn3Cc3ccccc3)cc2s1 | 44 | 62 | 51* | 51* | 22 | 8
CC(C)N(CCCNC(=O)c1ccc(CS(=O)(=O)c2c(Cl)cccc2Cl)o1)Cc1ccccc1 | -26 | 8 | -23 | -35 | 0 | 0
S=c1[nH]nc(-c2ccncc2)n1/N=C/C(Cl)=C\c1ccccc1 | -13 | 42* | -19 | -28 | 52* | 15
SMILES | TAAR1 antag | OX1R antag-1 | CHO parental Ca | OX1R antag-2 | TAAR1 agonist | NTR1 agonist
CCOC(=O)C1=C[C@@H](CC)N(S(=O)(=O)c2ccc(C)cc2)[C@H]1c1cccs1 | 14 | . | . | . | 0 | .
O/N=C(\c1ccc(Cl)cc1)c1cc2ccccc2o1 | 34 | 13 | 33* | -10 | -1 | 11
C/C(=N\NC(=O)c1nnn(-c2nonc2N)c1CN(C)c1ccccc1)c1ccccc1O | 16 | 55* | 4 | 23 | 0 | 15
CC(C)(C)[C@H]1COC(=O)[C@H](NC(=O)OCC2c3ccccc3-c3ccccc32)C/C=C\C[C@@H](CC(=O)N(CCO)Cc2ccccc2)C(=O)N1 | 51* | 1 | -13 | -28 | 19 | 9
COc1ccccc1NC(=O)Nc1nc(CC(=O)N2CCN(c3ccccc3)CC2)cs1 | 52* | 4 | -13 | -31 | 14 | 11
NS(=O)(=O)c1ccc(CCNC(=O)COC(=O)CCSc2ccc(Cl)cc2)cc1 | 22 | 5 | -1 | -2 | 7 | 4
COC(=O)c1sc(-c2ccc(Cl)cc2)cc1NC(=O)COCC(=O)O | 16 | 6 | 5 | 6 | 12 | 1
CCCCNC(=O)c1ccc2nc(CC)c(N(C)Cc3ccc(OC)cc3)n2c1 | -10 | . | . | . | 1 | .
C=CCOC(=O)Nc1nc(CCNC(=O)OC(C)(C)C)c(C(=O)OC)s1 | -11 | . | . | . | 1 | .
O=C(Nc1nnc(C2CC2)s1)c1ccc(Cl)c(S(=O)(=O)N2CCc3ccccc3C2)c1 | 57* | 30 | 0 | 10 | 10 | 9
Cc1cc(C)nc(NC(=O)CSc2nc3cc(Cl)ccc3s2)n1 | 8 | 3 | -5 | -6 | 6 | 0
Cc1nn(-c2ccccc2)c(N)c1N=Nc1ccc2ccccc2c1 | -3 | 17 | -25 | -7 | -1 | 3
O=C(CCN1C(=O)c2ccc(Br)cc2C1=O)NC1CCCCC1 | 3 | 11 | 12 | 7 | 2 | 0
C=CCn1c(=N)c(C(=O)OCC)cc2c(=O)n3cccc(C)c3nc21 | . | 110* | -9 | -15 | . | .
COCCNC(=O)C1CCCN(C(=O)c2cc(-c3cccs3)oc2C)CC1 (stereo not given) | -10 | . | . | . | 2 | .
Cc1cccc(NS(=O)(=O)c2nnc(NC(=O)c3ccc(Cl)cc3)s2)c1 | -3 | 59* | -8 | 11 | -2 | 1
CCNC(=O)NC(=O)C(C)N1C(=O)NC(c2ccccc2)(c2ccccc2)C1=O (stereo not given) | 4 | 3 | -26 | -21 | 3 | -2
COCCNC(=S)N(C)[C@H]1C[C@H]2c3[nH]c4cccc(-c5ccccc5)c4c3CCN2C(=O)[C@H]1[C@H](C)O | -7 | . | . | . | 1 | .
